Screening data (PubChem BioAssay)
Compounds with a hit are over-represented: about 2.1% of the library has one in this group of screens.
FGF22 binding: shifts melting point of recombinant human FGF22; activity (Tm shift, normalised), % at 9.99 µM; 340,000 compounds, 1.5% hits; Q9HCT0; recombinant FGF22 thermal shift, SYPRO orange fluorescence; percent of sucrose octasulfate shift, DMSO zero;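 active = mean Tm shift, scaled 0 neutral to 100 positive control, at about 1.3% or above, every replicate too, limit read from the data; inconclusive = no clear call, values can overlap the other calls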
Target sequence (Q9HCT0 whole entry, looked up): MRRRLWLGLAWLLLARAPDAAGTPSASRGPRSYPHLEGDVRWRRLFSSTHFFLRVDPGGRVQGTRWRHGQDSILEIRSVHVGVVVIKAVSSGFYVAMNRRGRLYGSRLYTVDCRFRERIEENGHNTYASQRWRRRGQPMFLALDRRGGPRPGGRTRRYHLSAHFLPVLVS
ERp5 inh: ERp5 (human) disulfide isomerase inhibition | Q15084 | ERp5 insulin aggregation, absorbance 650 nm, 90 min | inhibition, % at 9.99 µM | 350,000 compounds, 0.05% hits;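 active = mean replicate inhibition above about 25%, with every replicate also reaching it, limit read from the data, passing the limit was not always enough; inconclusive = only one of those two criteria met; inactive = neither criterion met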
FN deposition inh: fibronectin deposition inhibition; AH1F fibroblasts, Alexa488-fibronectin deposition fluorescence, overnight; inhibition, % at 12.6 µM; 350,000 compounds, 0.086% hits;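 active = mean inhibition across replicates of 30% or more, regardless of how many single replicates reach that level; inconclusive = mean under 30% yet at least half of replicates reach 30%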;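 note: positive control wells lacked labelled fibronectin entirely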
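material = AH1F fibroblast monolayer depositing Alexa488-labelled fibronectin into matrix | amount = 10000 AH1F cells/well | buffer or medium = DMEM plus 2% serum, read in PBS | incubation = 1 h cell adhesion before compound, then overnight fibronectin incubation | detection = fluorescence at 485 nm excitation, 525 nm emission | evaluation = percent inhibition as loss of matrix-bound fibronectin fluorescence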
ARNT TACC3 PPI: ARNT/TACC3 interaction disruption | Q9Y6A5 | AlphaScreen His-ARNT PAS-B/GST-TACC3 binding, luminescence; TACC3 fragment carries E629A point mutation | inhibition, % at 9.99 µM | 390,000 compounds, 0.66% hits | AID 623870;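 active = mean inhibition of replicates at least 50% and at least half of replicates each reaching 50%; inconclusive = half or more replicates reach 50% but mean below 50%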;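 note: 0% = complete ARNT plus TACC3 wells and 100% = ARNT alone without TACC3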
PDI inh: blocks human protein disulfide isomerase activity. P07237. PDI insulin aggregation turbidity, A650, 90 min. inhibition, % at 10 µM. 350,000 compounds, 0.052% hits. AID 588391;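 active = mean inhibition across replicates of 30% or more, whatever share of single replicates reach that level; inconclusive = mean inhibition below 30% while every single replicate reaches 30%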
Target sequence (P07237 whole entry, looked up): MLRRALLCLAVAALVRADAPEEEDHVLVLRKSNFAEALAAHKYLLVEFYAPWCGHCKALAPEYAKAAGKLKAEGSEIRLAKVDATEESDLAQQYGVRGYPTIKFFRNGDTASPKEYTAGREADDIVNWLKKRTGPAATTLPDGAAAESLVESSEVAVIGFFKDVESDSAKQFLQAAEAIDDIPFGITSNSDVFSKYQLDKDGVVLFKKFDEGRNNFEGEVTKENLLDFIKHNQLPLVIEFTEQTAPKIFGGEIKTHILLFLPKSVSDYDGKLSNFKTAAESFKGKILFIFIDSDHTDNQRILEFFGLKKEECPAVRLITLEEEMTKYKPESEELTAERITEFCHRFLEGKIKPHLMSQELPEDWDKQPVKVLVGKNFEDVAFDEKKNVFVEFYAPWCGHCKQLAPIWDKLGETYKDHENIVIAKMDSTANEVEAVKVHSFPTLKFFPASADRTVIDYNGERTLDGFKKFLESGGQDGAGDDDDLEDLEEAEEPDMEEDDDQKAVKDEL
AF4-AF9 inh: inhibitors of human MLL-AF4/AF9 interaction; P42568; inhibition, % at 10 µM; AID 651704; AlphaScreen, biotin-AF4 peptide binding to FLAG-AF9; 350,000 compounds, 0.47% hits;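 active = every replicate reaching a set inhibition limit, whatever the replicate mean, cut at about 25% in these data; inconclusive = mean inhibition reaches that limit but some replicates miss it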;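 note: 0% = plate neutral control median and 100% = total signal loss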
AlphaScreen intf: interferes with the AlphaScreen assay signal. shares compounds with AF4-AF9 inh. AC50, µM (series often up to 12 µM), without a hit: at the top dose activity change, negative = inhibition. AlphaScreen interference counter-screen, signal luminescence. 530 compounds, 45% hits; cut-off not given, nearly all actives have AC50 up to about 14 µM
Starred values were filed as active, the others as inactive; ? = inconclusive; / = no result shown; ! = not confirmed by another sample.

SMILES | FGF22 binding | ERp5 inh | FN deposition inh | ARNT TACC3 PPI | PDI inh | AF4-AF9 inh | AlphaScreen intf
CCOC(=O)c1c(-c2ccc(-c3ccccc3)cc2)csc1NC(=O)CNCCN(C)C | -0.8 | 2.0 | 5.7 | 32.1 | -0.5 | 31.5* | -32.0%
C[C@H]1CN([C@@H](C)CO)S(=O)(=O)c2ccc(C3=CCCC3)cc2O[C@@H]1CN(C)C(=O)CN(C)C | 0.1 | 13.0 | / | 10.6 | / | -0.8 | /
COc1ccc(CNC(=O)COC(=O)c2c(-c3c(F)cccc3Cl)noc2C)cc1OC | / | / | / | -0.9 | -0.4 | / | /
Nc1nc(-c2ccc3c(c2)OCCO3)cs1 | / | / | / | -2.6 | -5.5 | / | /
Cc1noc(C)c1S(=O)(=O)N(C)C[C@@H]1Oc2ccc(NC(=O)CCN3CCOCC3)cc2CC(=O)N([C@@H](C)CO)C[C@H]1C | / | -3.5 | / | / | / | 3.3 | /
CCOC(=O)C1=C(C)NC(=O)NC1c1ccc(OC(=O)c2ccco2)cc1 (stereo not given) | / | / | / | -5.1 | 5.9 | / | /
CCCC#Cc1ccc([C@H]2[C@@H](CO)N3C(=O)CN(C(=O)Nc4ccc(F)cc4)C[C@H]23)cc1 | / | 2.5 | / | / | / | 0.5 | /
COc1ccc2nc3ccccc3nc2c1N | -0.7 | 1.3 | 4.9 | / | 2.0 | ? | 12µM*
Fc1ccc(-[n+]2nc(Nc3ccccc3)sc2-c2c(Cl)cccc2Cl)cc1 | -0.3 | 0.7 | -8.9 | 12.3 | -3.7 | 33.8* | -26.8%
CN1CCN(C(c2ccc(Br)cc2)c2cc(Cl)c3cccnc3c2O)CC1 (stereo not given) | -0.2 | 1.4 | -4.6 | / | 0.0 | 83.5* | 2.8µM*
CCCCOc1ccc2c(c1)C(=O)c1cc(O)ccc1-2 | 0.0 | 1.9 | / | 18.8 | -7.6 | 33.2* | -1.9%
O=C(Cc1ccccn1)NCC[C@@H]1CC[C@@H](NC(=O)Nc2ccc(Cl)cc2)[C@H](CO)O1 | 0.0 | 0.7 | / | 0.4 | / | -28.5 | /
OCCN1CCN(CCCN2c3ccccc3Sc3ccc(Cl)cc32)CC1 | -0.6 | 2.8 | 1.3 | 11.8 | 5.3 | 39.8* | -32.4%
COc1cc(Nc2c3ccccc3nc3ccccc23)cc(OC)c1OC | 0.0 | -1.8 | 4.8 | 16.3 | -3.8 | 31.3* | 12.5µM*
Cc1cc(C)cc(OCC(O)CN2CCC(CN3C(=O)c4cccc5cccc(c45)C3=O)CC2)c1 (stereo not given) | -0.2 | 6.0 | -1.1 | 19.1 | -3.2 | 29.7* | -33.1%
COc1ccc(CN(C)C[C@@H]2OCCCC[C@H](C)Oc3ccc(NS(=O)(=O)c4ccc(C)cc4)cc3C(=O)N([C@H](C)CO)C[C@@H]2C)cc1 | / | 6.5 | / | 1.5 | / | 6.5 | /
Oc1ccccc1C=NCCCCCCN=Cc1ccccc1O | -0.1 | -2.2 | -11.9 | 9.0 | -5.1 | 39.1* | -13.0%
Oc1ccccc1C=NCCN1CCN(CCN=Cc2ccccc2O)C1c1ccccc1O (stereo not given) | 0.0 | 0.6 | / | 71.3* | 16.3 | 30.4* | 13.0%
O=C(Nc1nnc(-c2ccncc2)o1)c1ccc2ccccc2c1 | 0.1 | -2.5 | -3.0 | 20.0 | -6.3 | -0.9 | /
C/C=C/c1ccc([C@@H]2[C@H](CO)N(C(C)=O)C23CN(C(=O)c2ccc(F)cc2)C3)cc1 | -0.7 | -1.9 | / | / | / | -1.6 | /
COc1ccc(-c2ccc3c(c2)[C@H]2[C@H](CCN2S(=O)(=O)c2ccccc2C)[C@H](CO)N3)cc1 | / | / | -3.1 | -11.2 | / | / | /
CC1CCN(CC(=O)Nc2ccc(N3CCCCCC3)cc2)CC1 | -0.2 | -6.4 | / | 26.8 | -1.4 | 52.9* | 11.5µM*
CCCOc1ccc(C(=O)N/N=C/c2c[nH]c3ccc(Br)cc23)cc1 | 0.2 | 2.2 | 6.3 | 30.3 | -8.7 | 2.3 | /
COc1ccc2ccccc2c1-c1sc(Nc2ccccc2)n[n+]1-c1ccc(F)cc1 | -0.2 | -1.4 | 1.4 | 20.3 | -2.4 | 43.1* | -26.8%
CC(=O)Nc1cc(-c2cccc(C(=O)NCCN(C)C)c2)cn2c(-c3ccccc3)cnc12 | -0.2 | -1.0 | 8.3 | / | 1.3 | -7.7 | /
SMILES | FGF22 binding | ERp5 inh | FN deposition inh | ARNT TACC3 PPI | PDI inh | AF4-AF9 inh | AlphaScreen intf
O=[N+]([O-])c1ccc(/C=N/Nc2ccnc3cc(Cl)ccc23)o1 | 0.7 | -4.5 | 5.1 | / | -9.0 | 27.6* | -29.0%
COc1ccc(NC(=O)COc2nsnc2N2CCOCC2)cc1 | / | / | -0.7 | / | -2.0 | / | /
COc1ccc(C)cc1Nc1n[n+](-c2ccccc2)c(-c2c(Cl)cccc2Cl)s1 | 0.0 | 6.9 | 1.9 | / | / | 45.2* | -20.5%
Oc1cccc(/C=N/N(Cc2ccccc2)c2ccccc2)c1 | 0.2 | 5.0 | 21.3 | 14.8 | 8.1 | 8.4 | /
Cc1cc(C)c2sc(N(CCCN(C)C)C(=O)c3ccc(S(=O)(=O)N4CCCc5ccccc54)cc3)nc2c1 | -0.2 | 14.5 | / | 22.1 | 6.8 | 56.0* | -17.5%
O=C(C[C@H]1CC[C@@H]2[C@H](COC[C@@H](O)CN2S(=O)(=O)c2ccccc2)O1)NCC1CCCCC1 | 0.0 | -3.8 | / | 6.9 | / | 39.3* | -18.5%
CN(C)C(=O)c1cccc(-c2ccc([C@H]3[C@@H](CO)N4CCCCN(CC5CCOCC5)C[C@@H]34)cc2)c1 | 0.6 | 1.5 | -3.9 | -1.9 | / | -0.7 | /
COc1ccccc1NC(=O)Nc1cccc(C)n1 | -0.1 | 2.4 | -0.1 | -6.1 | 0.7 | -1.4 | /
Cn1ccc2c(/C=C/c3ccc(F)cc3)cc3c(c21)C1CCC3C1 (stereo not given) | 0.0 | 1.9 | 3.5 | / | / | 43.7* | 9.4%
C[C@H]1CN([C@@H](C)CO)S(=O)(=O)c2ccc(C3=CCCC3)cc2O[C@@H]1CN(C)Cc1ccccc1F | -0.5 | -2.7 | -12.2 | 1.4 | / | 1.5 | /
Cc1ccc(C(=O)OCC(=O)NC2CCS(=O)(=O)C2)c(C)c1 (stereo not given) | -0.4 | 0.0 | 4.1 | 1.9 | 4.3 | -1.0 | /
CN1CCN(c2ccc(S(=O)(=O)N3CCCCC3)cc2NC(=O)/C=C/c2ccc(Cl)c([N+](=O)[O-])c2)CC1 | -0.9 | 2.0 | -5.0 | 18.8 | 2.3 | ? | 2.2%
COc1ccc(NCc2nn(CC(=O)c3ccc(Br)cc3)c3[n+]2CCCCC3)cc1 | -0.4 | -2.1 | 2.0 | 29.4 | 0.2 | 30.1* | -42.6%
Cc1ccc(-c2csc(NC(=O)CCCc3cccs3)n2)cc1 | / | / | -2.6 | -5.0 | -4.8 | / | /
CN(C)CCCN1c2ccccc2Sc2ccc(Cl)cc21 | -0.4 | 2.1 | 4.1 | 14.0 | 15.1 | 38.8*! | -32.5%
CCCCCN=C(N)N/N=C/c1c[nH]c2ccc(OC)cc12 | -0.3 | 0.7 | 17.8 | 23.3 | 10.1 | 35.0* | -39.3%
